Experimental data reported in PubChem BioAssay AID804 (SRMLSC, 2007).
The campaign covered roughly 140,000 compounds. About 710 (0.51%) were called active. The list comes from a sample in which actives are over-represented; it also holds similar structures and randomly drawn compounds. Values without a mark were called inactive.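 How the source made its calls: active means inhibition above a set limit, 3 SD over the mean compound inhibition (cut at about 44% in these data); inactive means the rest.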

Experiment: growth inhibitors of yeast BB579 in restrictive medium, primary screen, yeast lifespan-shortening project, S. cerevisiae (AID 804)
Conditions: OD615, 48 h, at 10 µM, hits give high values
Summary of the method: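 Assay system: S. cerevisiae DeaD strain BB579 yeast. Medium: CSMM-D restrictive synthetic medium containing dextrose (glucose). Times: 4 h cell preincubation, 48 h compound exposure, 30 °C humidified. Signal: OD615 turbidity measurement. Benchmarks: positive control amphotericin B 10 µg/mL.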
Compound Cc1cc(/C=C2/NC(=O)NC2=O)c(C)n1-c1cccnc1 has an inhibition of -7.15%. For CCOC(=O)c1cnc(-c2ccccc2)nc1Oc1ccc(C)cc1, the inhibition was -3.41%. Compound Cc1cccc(NC(=O)Cn2c(=O)n(Cc3ccccc3)c(=O)c3c(C)c(C)sc32)c1 has an inhibition of -27.1%. For O=C1c2ccccc2NC(c2ccc(-c3cccc(Cl)c3)o2)N1O (stereo not drawn), the inhibition was 64.1% (active). Compound CCc1ccc2c(c1)C(c1ccc([N+](=O)[O-])cc1)=NNC(c1ccccc1)=N2 has an inhibition of -23.5%. In the case of O=C(NC(Nc1nc2ccc([N+](=O)[O-])cc2s1)(C(F)(F)F)C(F)(F)F)c1ccccc1, the inhibition was 77.5% (active). O=[N+]([O-])c1cc(C(F)(F)F)ccc1NN=C1CCCC1 gave an inhibition of -8.75%. Compound O=C(O)c1ccc(/C=N/NC(=O)c2ccc(Br)cc2)cc1 has an inhibition of -28.3%. For COc1ccc(C(=O)NC(=S)NNC(=O)CCc2ccccc2)cc1, the inhibition was -10.9%. CC(C)CNC(=S)Nc1ccc(F)cc1 gave an inhibition of 14.5%. With COc1cc(OC)c(C(=O)Nc2ccccc2-c2ccccc2)cc1OC the inhibition was -28.8%. For COc1ccc(C(=O)O/N=C(\N)Cc2ccc(Cl)cc2Cl)cc1OC, the inhibition was -25.8%. Work on NS(=O)(=O)c1ccc(N=Cc2ccc(Br)s2)cc1 yielded an inhibition of -15%. Cc1cc2oc(C(=O)Nc3c(C)n(C)n(-c4ccccc4)c3=O)c(C)c2cc1Cl gave an inhibition of -44%. Work on Cc1cc(OCCCC(=O)NCCN2C(=O)S/C(=C\c3cccnc3)C2=O)ccc1Cl yielded an inhibition of -3.48%. Compound Cc1csc(=Nc2ccccc2)n1CCO has an inhibition of -3.94%. For CCCCCCCC[n+]1cccc(C(=O)N2c3c(nc(N)[nH]c3=O)NC(C)C2C)c1 (stereo not drawn), the inhibition was -5.07%. With Cn1c(SCC(=O)Nc2cccc(O)c2)nnc1-c1ccc(S(=O)(=O)N2CCOCC2)cc1 the inhibition was 2.85%. Cn1c(=O)c(Sc2ccc(Cl)cc2)c(O)c2ccccc21 gave an inhibition of -21.7%. Compound CC(C)(C)C1C/C(=C/c2ccco2)C(=O)/C(=C/c2ccco2)C1 (stereo not drawn) has an inhibition of -19.6%. In the case of COC(=O)Cc1ccc(NC(=S)NCc2ccc(Cl)cc2)cc1, the inhibition was -19.1%. With CCOC(=O)c1cc2c(nc1NC(=S)Nc1ccccc1)CC(C)(CC)OC2 (stereo not drawn) the inhibition was 0.93%. Compound Cc1nn(C)c(C(=O)NNC(=S)NC2CCCCC2)c1Cl has an inhibition of -11.7%. Work on O=C(CC(=O)Nc1ccc(Cl)c(Cl)c1)N/N=C/c1ccc(O)cc1 yielded an inhibition of -54.1%. For COC(=O)C1=C(C)N(C)C(=S)NC1c1ccccc1 (stereo not drawn), the inhibition was 8.95%. With COc1ccccc1CNC(=O)CN1CCC(n2cnc3cc(F)ccc32)CC1 the inhibition was -21.9%. In the case of Cc1cc2oc(=O)cc(CN3CCN(S(=O)(=O)c4cccs4)CC3)c2cc1C(C)C, the inhibition was -20.6%. COC(=O)c1ccc(C(=O)OC)c(NC(=S)N2CCN(c3ccc(F)cc3)CC2)c1 gave an inhibition of -49.1%. Work on Cc1nc2sc(C(=O)c3ccccc3)c(N)c2c2c1CCCC2 yielded an inhibition of 8.75%. Cc1ccc(NC(=O)c2sc3nc(N)c(C#N)cc3c2N)cc1 showed an inhibition of -23.2%. Compound CN(c1nc2ccccc2n2c(-c3ccco3)nnc12)S(=O)(=O)c1ccccc1 has an inhibition of -17.9%. With COc1ccc2nc(/N=C(\N)NC(=O)Nc3ccccc3)nc(C)c2c1 the inhibition was 68.3% (active). In the case of O=C(Cc1coc2ccc3ccccc3c12)NCc1cccs1, the inhibition was -8.63%. In the case of C/C(=N/NC(=O)C1COc2ccccc2O1)c1ccco1 (stereo not drawn), the inhibition was -32.3%. For CCOc1cc(N2CCOCC2)c(OCC)cc1NC(=O)COc1cccc2cccnc12, the inhibition was 67.1% (active). With O=C1NC(c2ccccc2)=NC1(Nc1ccccn1)C(F)(F)F (stereo not drawn) the inhibition was -3.11%. Compound Cc1ccc(NC(=O)COC(=O)CCc2nc3ccccc3n2-c2ccccc2)c(C)c1 has an inhibition of -45.6%. For O=C(NC1CCCC1)C(NS(=O)(=O)c1ccc(Br)s1)c1ccccc1 (stereo not drawn), the inhibition was -26.3%. For O=C(Nc1cccc([N+](=O)[O-])c1)c1ccc2c(c1)OCO2, the inhibition was -10.3%. For CCOC(=O)c1cnc(-n2nc(C)cc2C)nc1-n1nc(C)cc1C, the inhibition was -33.3%. In the case of COc1ccc(Br)cc1/C=N/n1c(C)nnc1C, the inhibition was -33.3%. Compound O=C(Nc1ccc2ccccc2c1)/C(=C\c1ccc2c(c1)OCO2)NC(=O)c1ccco1 has an inhibition of 6.72%. Cc1ccc(C(=O)NCC2CCCO2)o1 (stereo not drawn) gave an inhibition of -26.6%. With Cc1nn(Cc2ccccc2)c(C)c1C(=O)NCCN1C(=O)S/C(=C\c2ccc(F)cc2)C1=O the inhibition was -32.9%. Work on CCCCOc1ccc(C(=O)NCC(=O)OCC(=O)N2CCN(S(=O)(=O)c3ccc(C)cc3C)CC2)cc1 yielded an inhibition of -38.7%. Cc1ccc(CCC(=O)Nc2ncc(Cc3cc(Cl)ccc3Cl)s2)o1 gave an inhibition of -66.6%. Work on O=C(CNCc1ccc(F)cc1)Nc1ccccc1-c1ccccc1 yielded an inhibition of -20.9%. Compound CC(OC(=O)CNS(=O)(=O)/C=C/c1ccccc1)C(=O)Nc1ccc(S(=O)(=O)N2CCCC2)cc1 (stereo not drawn) has an inhibition of -25.4%. With OC(CNCC1CCCO1)Cn1c2ccc(Br)cc2c2cc(Br)ccc21 (stereo not drawn) the inhibition was 98.7% (active). For Cc1c(Cl)c([N+](=O)[O-])nn1CCCC(=O)Nc1cc(Cl)ccc1Cl, the inhibition was 2.39%. CC(Sc1nnc2c(n1)C1CCC2(C)C1(C)C)C(=O)Nc1ccccc1 (stereo not drawn) gave an inhibition of -23.4%. With Cc1ccc(OCCOCCOc2ccc(Br)cc2/C=N\NC(=O)c2ccncc2)cc1 the inhibition was -32.5%. Compound Cc1ccc(SCCC(=O)NC(C(C)C)C(C)C)cc1 has an inhibition of -7.21%. Compound O=S(=O)(NCCc1ccncc1)c1ccccc1 has an inhibition of -4.48%. S=C1SCN(CCN2CCOCC2)CN1Cc1ccccc1 showed an inhibition of 39.7%. In the case of COC(=O)Cn1c(=NC(=O)c2cc(OC)c(OC)c(OC)c2)sc2cc(OC)ccc21, the inhibition was -32.8%. Work on NC(=O)C[C@@H]1NC(=O)CNC(=O)c2cc([N+](=O)[O-])cc(I)c2NCCC(C(N)=O)NC1=O (stereo partly drawn) yielded an inhibition of 1.08%. CCn1c(C(C)NC(=O)c2ccc(C)cc2)n[nH]c1=S (stereo not drawn) showed an inhibition of -50.9%. CCOC(=O)C1=C(C)OC(N)=C(C#N)C1c1cncc(-c2ccc(F)cc2)c1 (stereo not drawn) gave an inhibition of -36.2%. Work on Fc1ccc2c(c1)C(c1cccnc1)=NNC(c1cccs1)=N2 yielded an inhibition of -47.9%. For CCOC(=O)NN1C(=O)c2ccccc2NC1c1cccc(O)c1 (stereo not drawn), the inhibition was 9.36%. For Oc1c(CN2CCN(c3ccc(F)cc3)CC2)cc(Cl)c2cccnc12, the inhibition was 99.3% (active). For CC(=O)N1C(C)c2ccccc2C(C)(C)CC12CCCCC2 (stereo not drawn), the inhibition was -16.3%. For CN1c2ccccc2-c2nc3ccccc3n2C1c1ccco1 (stereo not drawn), the inhibition was -46.1%. Compound O=C(Nc1ccc2ccccc2c1)/C(=C/c1cccc(Br)c1)NC(=O)c1ccco1 has an inhibition of -32.8%. O=C(/C=C\c1ccc2c(c1)OCO2)NC1(C(=O)Nc2ccc3c(c2)OCCO3)CCCCC1 gave an inhibition of 9.33%. In the case of O=C(Nc1nc(-c2ccc(-c3ccccc3)cc2)cs1)c1cnccn1, the inhibition was -18.9%. With O=C(Nc1cccc(F)c1)c1coc(=O)c(Br)c1 the inhibition was -16.6%. In the case of CN1CCC(=NNC(=O)c2ccc(N(Cc3ccc(Cl)cc3)S(C)(=O)=O)cc2)CC1, the inhibition was -8.48%. In the case of CCSc1nc(C)nc2c1oc1ccccc12, the inhibition was -45.9%. S=C(NCc1ccc(Cl)cc1)NC1CCCCC1 showed an inhibition of -27.3%. Cc1ccc(Cl)cc1N1CCN(C(=O)c2cccc3c(=O)c(C)c(-c4ccccc4)oc23)CC1 showed an inhibition of -11.9%. Work on COc1ccc(Cc2nnc(N/N=C/c3ccccc3O)[nH]c2=O)cc1OC yielded an inhibition of -57%. With Cc1cccc(OCC(=O)NC(=S)Nc2ccccc2N2CCOCC2)c1 the inhibition was -49.4%. Work on CCCCn1c(=S)[nH]c2ccccc2c1=O yielded an inhibition of 6.35%. In the case of COc1ccc(C)cc1NC(=O)C(Sc1ccccc1)c1ccccc1 (stereo not drawn), the inhibition was -2.09%. Work on CCOC(=O)CC(NC(=O)C1c2ccccc2Oc2ccccc21)c1ccc(C)cc1 (stereo not drawn) yielded an inhibition of -27.5%. Cc1ccc(CNC(=O)Cn2c(=O)c3sccc3n(Cc3cccc([N+](=O)[O-])c3)c2=O)cc1 showed an inhibition of -44.2%. For CC(Oc1ccc2ccccc2c1)C(=O)NNC(=S)NC(=O)c1ccco1 (stereo not drawn), the inhibition was 98.2% (active). For Cn1c(CNC(=O)c2ccccc2F)nnc1SCc1ccc(F)cc1, the inhibition was 6.65%. Cc1c(Cl)cnc(NC(=O)COC(=O)c2ccc(S(=O)(=O)NCc3ccco3)cc2)c1Cl showed an inhibition of -12.2%. Compound Cc1cccc(NC(=S)NCc2ccc3[nH]c4c(c3c2)CCCC4)c1 has an inhibition of 15.9%. For Cc1nc(Cl)c2oc3ccccc3c2n1, the inhibition was 59.5% (active). Cc1ccc2[nH]c(=O)c(CC=C(Cl)Cl)c(C)c2c1 gave an inhibition of -51.5%. Work on CC1CN/C(=C\C(=O)c2ccc(Br)cc2)C(=O)N1 (stereo not drawn) yielded an inhibition of -42.4%. Cc1ccc(C(=O)Nc2sc(Cc3ccc4c(c3)OCO4)c(C)c2C(N)=O)cc1 showed an inhibition of -10.9%. With CC(Sc1cccc[n+]1[O-])C(=O)Nc1cccc(S(=O)(=O)N2CCOCC2)c1 (stereo not drawn) the inhibition was 95.2% (active). CCCc1cc(-c2nc(-c3ccc(C)cc3)cs2)ccn1 showed an inhibition of 6.88%. Compound Cc1ccc(S(=O)(=O)N(C)C)cc1NC(=O)/C=C/c1cccs1 has an inhibition of -48%. In the case of N#C/C(=C\c1ccccc1C(F)(F)F)C(=O)Nc1ccccc1F, the inhibition was 4.84%. CCOC(=O)c1sc(NC(=O)COc2ncnc3ccccc23)c(C(=O)OCC)c1C gave an inhibition of -43.9%. With COc1ccc(C(=O)/C=C/c2ccc(OC3CSC3)cc2)cc1 the inhibition was -16.1%. Nc1c(C(=O)NCc2ccccc2)nnn1Cc1cccc(Cl)c1 showed an inhibition of -3.98%.
